Legend:
NTPDase1 = experiment: Kinetic parameter Km value for Bovine spleen NTPDase1 hydrolysis.; assay type: ADME, Bos taurus; conditions: cattle
In short: (§1)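 Semipurified bovine spleen particulate NTPDase1 (about 1 μg protein), preincubated 3 min at 37 °C in 8 mM CaCl2, 5 mM tetramisole, 50 mM imidazole, 50 mM Tris pH 7.5. The reaction was started with substrate at 10–100 μM and stopped after 7 min with malachite green to read Pi release. Apparent Km and Vmax came from a Woolf–Augustinson–Hofstee plot; assays were run in triplicate.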

Bos taurus = species on record: Bos taurus; experiment: Kinetic parameter Vmax value for Bovine spleen NTPDase1 hydrolysis.; assay type: ADME; conditions: cattle; in short: as §1
[1] = Hydrolysis rate constant was determined; assay type: ADME
In short: (§2)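 ³¹P NMR follow-up of hydrolysis at 37 °C. At pH 7.4 the diastereoisomeric mixture (tetrasodium salt) was held in Tris-HCl buffer and recorded for 3 weeks at 1–3 day intervals; hydrolysis came from Pγ (−7.5 ppm) versus inorganic phosphate (1.7 ppm) integrals. At pH 1.4 the sample was in KCl/HCl buffer with D2O, recorded for 17 h every 0.5 h; Pβ intensity versus time was fit to pseudo-first-order kinetics.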

[2] = Half life was determined; assay type: ADME; in short: as §2
P2Y purinoceptor 1 = P2Y purinoceptor 1 (Rattus norvegicus, UniProt P49651); experiment: Agonists activity was evaluated by release of [Ca2+] release of HEK 293 cells stably transfected with rat-brain P2Y purinoceptor 1 (P2Y1-R); assay type: functional, cell-based, HEK293
In short: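 HEK293 cells stably expressing rat brain P2Y1 receptor, grown on coverslips, loaded 30 min with 2 μM Fura 2-AM in HEPES-buffered saline pH 7.4. Continuous superfusion with 35 °C HBS containing varying nucleotide concentrations. Single-cell fluorescence at 340/380 nm excitation, 500 nm emission. EC50 from concentration–response of ΔF340/F380, averaged over 60–100 cells; at least three separate experiments; ATP as reference.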

Half life was determined = conditions: pH 1.4, 37 °C

Chain of P2Y purinoceptor 1 (P49651 whole entry, the tested form may be a part): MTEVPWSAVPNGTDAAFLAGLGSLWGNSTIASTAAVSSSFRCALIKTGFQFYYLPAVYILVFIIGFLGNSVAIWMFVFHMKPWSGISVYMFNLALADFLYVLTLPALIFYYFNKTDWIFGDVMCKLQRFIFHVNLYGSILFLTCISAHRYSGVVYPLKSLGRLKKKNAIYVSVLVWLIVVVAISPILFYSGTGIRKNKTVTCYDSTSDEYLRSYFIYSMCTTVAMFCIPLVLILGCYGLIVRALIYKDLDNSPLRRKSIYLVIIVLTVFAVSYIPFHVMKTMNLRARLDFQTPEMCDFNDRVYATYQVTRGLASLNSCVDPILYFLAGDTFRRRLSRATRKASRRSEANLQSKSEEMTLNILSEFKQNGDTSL

| Compound | Km (NTPDase1) | Vmax (Bos taurus) | Hydrolysis rate constant [1] | half-life [2] | EC50 (P2Y purinoceptor 1) | half-life (Half life was determined) |
| --- | --- | --- | --- | --- | --- | --- |
| Nc1nc(Cl)nc2c1ncn2[C@@H]1O[C@H](COP(=O)([O-])OP(=O)([O-])OP(=O)([O-])[O-])[C@@H](O)[C@H]1O.[Na+].[Na+].[Na+].[Na+] | 12.9 µM | 1.9 µmol/min/mg |  |  |  |  |
| Nc1ncnc2c1ncn2[C@@H]1O[C@H](COP(=O)([O-])OP(=O)([O-])OP(=O)([O-])[O-])[C@@H](O)[C@H]1O.[Na+].[Na+].[Na+].[Na+] | 15.9 µM | 2.4 µmol/min/mg |  |  |  |  |
| CSc1nc(N)c2ncn([C@@H]3O[C@H](COP(=O)([O-])OP(=O)([O-])OP(=O)([O-])[O-])[C@@H](O)[C@H]3O)c2n1.[Na+].[Na+].[Na+].[Na+] | 62 µM | 1.9 µmol/min/mg |  |  | 1 nM |  |
| [BH3-]P(=O)(OC[C@H]1O[C@@H](n2cnc3c(N)nc(SC)nc32)[C@H](O)[C@@H]1O)OP(=O)([O-])OP(=O)([O-])[O-].[Na+].[Na+].[Na+].[Na+] (stereo partly drawn) | 17.4 µM | 0.89 µmol/min/mg |  |  | 2.6 nM | 5.9 h |

More lines, now with the values ahead:

| Km (NTPDase1) | Vmax (Bos taurus) | Hydrolysis rate constant [1] | half-life [2] | EC50 (P2Y purinoceptor 1) | half-life (Half life was determined) | Compound |
| --- | --- | --- | --- | --- | --- | --- |
| 7.2 µM | 0.88 µmol/min/mg | 7.2e-05 s⁻¹ | 2.7 h |  |  | [BH3-]P(=O)(OC[C@H]1O[C@@H](n2cnc3c(N)nc(Cl)nc32)[C@H](O)[C@@H]1O)OP(=O)([O-])OP(=O)([O-])[O-].[Na+].[Na+].[Na+].[Na+] (stereo partly drawn) |
| 13.8 µM | 0.78 µmol/min/mg |  |  | 200 nM |  | [BH3-]P(=O)(OC[C@H]1O[C@@H](n2cnc3c(N)ncnc32)[C@H](O)[C@@H]1O)OP(=O)([O-])OP(=O)([O-])[O-].[Na+].[Na+].[Na+].[Na+] (stereo partly drawn) |
